According to ChEMBL document CHEMBL3272299, “Antineoplastic agents. 1. N-Protected vinyl, 1,2-dihaloethyl, and cyanomethyl esters of phenylalanine” (J Med Chem, 1977):
Active and inactive are the calls of the source. The calls are words filed in the database; no cut-off is given here.

Columns and labels:
W256 [1] = test: Antitumor activity against rat Walker 256 cells allografted in Sprague-Dawley rat assessed as host survival days at 2.5 mg/kg, ip qd; type: functional; conditions: route intraperitoneal
Method in brief: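 Walker 256 ascites cells were implanted ip into male Sprague-Dawley rats (75 ± 10 g). Compound in 0.05% Tween-water was given ip at 2.5 mg/kg/day, and the day of death was recorded. T/C was calculated from the mean survival time per group according to the NIH protocol. Melphalan served as the internal standard.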

[2] = Chemical stability of the compound by TLC analysis; type: physicochemical
P388 [3] = test: Antitumor activity against mouse P388 cells allografted in DBA/2 mouse assessed as tumor growth inhibition at 20 mg/kg, ip qd relative to control; type: functional; conditions: route intraperitoneal
Ehrlich [4] = test: Antitumor activity against mouse EAC allografted in CF1 mouse assessed as tumor volume at 33 mg/kg/day measured on day 7; type: functional
W256 [5] = test: Antitumor activity against rat Walker 256 cells allografted in Sprague-Dawley rat assessed as tumor growth inhibition at 2.5 mg/kg, ip qd relative to control; type: functional; conditions: route intraperitoneal
[6] = Chemical stability of the compound assessed as optical rotation; type: physicochemical
[7] = Acute toxicity in CF1 mouse; type: organism-based; conditions: in vivo
Ehrlich [8] = test: Antitumor activity against mouse EAC allografted in CF1 mouse assessed as inhibition of tumor growth at 33 mg/kg/day measured on day 7; type: functional; conditions: 168 h
P388 [9] = test: Antitumor activity against mouse P388 cells allografted in DBA/2 mouse assessed as host survival at 20 mg/kg, ip qd; type: functional; conditions: route intraperitoneal
Method in brief: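 P388 leukaemia cells were implanted on day 0 in male DBA/2 mice (20 g). Compound was dosed ip at 20 mg/kg/day. T/C survival values were calculated according to the NIH protocol. 5-Fluorouracil served as the internal standard.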

Ehrlich [10] = test: Antitumor activity against mouse EAC allografted in CF1 mouse assessed as host survival at 33 mg/kg/day measured on day 7; type: functional, organism-based

Row | Compound | Survival (W256 [1]) | Stability [2] | T/C (P388 [3]) | Activity (Ehrlich [4]) | T/C (W256 [5]) | Stability [6] | LD50 [7] | inhibition in vivo at 33 mg/kg/day (Ehrlich [8]) | Survival (P388 [9]) | Survival (Ehrlich [10])
1 | Cc1ccc(S(=O)(=O)N[C@@H](Cc2ccccc2)C(=O)OCC#N)cc1 | 8.5 days | Stable | 112 | 0.4 mL | 113 | Stable | 730 µmol/kg | 97% | 9.1 days | 
2 | CC(=O)N[C@@H](Cc1ccccc1)C(=O)OCC#N |  | Stable |  | 3.9 mL |  | Stable |  | 16% |  | Active
3 | N#CCOC(=O)C(Cc1ccccc1)NC(=O)OCc1ccccc1 (racemic) |  | Stable |  | 0.4 mL |  | Stable | 760 µmol/kg | 86% |  | Active
4 | C=COC(=O)[C@@H](N)Cc1ccccc1.Cl |  | Stable |  | 2.2 mL |  | Stable |  | 41% |  | 
5 | O=C(N[C@H](Cc1ccccc1)C(=O)OC(Br)CBr)OCc1ccccc1 (stereo not given in full) | 8.7 days |  | 92 | 0 mL | 117 |  | 310 µmol/kg | 100% | 7.5 days | Active
6 | N[C@H](CO)Cc1ccccc1 [L-PHENYLALANINOL] |  |  |  | 0.6 mL |  |  | 500 µmol/kg | 92% |  | 
7 | O=C(N[C@@H](Cc1ccccc1)C(=O)OC(Br)CBr)OCc1ccccc1 (stereo not given in full) | 23 days |  | 83 | 0 mL | 305 |  | 150 µmol/kg | 100% | 6.7 days | Active
8 | O=C(N[C@@H](Cc1ccccc1)C(=O)OC(Cl)CCl)OCc1ccccc1 (stereo not given in full) |  |  |  | 0.8 mL |  |  | 1260 µmol/kg | 93% |  | Active
9 | C=COC[C@H](Cc1ccccc1)NC(=O)OCc1ccccc1 |  | Stable |  | 1.4 mL |  | Stable |  | 47% |  | 
10 | C=COC(=O)[C@H](Cc1ccccc1)NC(=O)[C@H](Cc1ccccc1)NC(=O)OCc1ccccc1 |  | Stable |  | 2.1 mL |  | Stable |  | 43% |  | 
11 | N#CCOC(=O)[C@H](Cc1ccccc1)NC(=O)[C@H](Cc1ccccc1)NC(=O)OCc1ccccc1 |  | Stable |  | 1.5 mL |  | Stable |  | 52% |  | Active
12 | C=COC(=O)C(Cc1ccccc1)NC(=O)OCc1ccccc1 (racemic) |  | Stable |  | 1.3 mL |  | Stable | 1540 µmol/kg | 58% |  | Active
13 | Cl.N#CCOC(=O)[C@@H](N)Cc1ccccc1 |  | Stable |  | 2.5 mL |  | Stable |  | 9% |  | 
14 | CCOC(=O)[C@H](Cc1ccccc1)NC(=O)OCc1ccccc1 |  |  |  | 1.5 mL |  |  | 1530 µmol/kg | 57% |  | Active
15 | N[C@@H](Cc1ccc(N(CCCl)CCCl)cc1)C(=O)O [MELPHALAN] | 23 days |  |  | 0.1 mL | 305 |  |  | 99% |  | Active
16 | C=CCOC(=O)[C@H](Cc1ccccc1)NC(=O)OCc1ccccc1 |  | Stable |  | 2.6 mL |  | Stable |  | 24% |  | Active
17 | O=C(/C=C/c1ccccc1)N[C@@H](Cc1ccccc1)C(=O)O |  |  |  | 2.1 mL |  |  | 740 µmol/kg | 58% |  | Active
18 | C=CCOC(=O)C(Cc1ccccc1)NC(=O)OCc1ccccc1 (racemic) |  | Stable |  | 0.6 mL |  | Stable |  | 71% |  | Active
19 | N#CCOC(=O)[C@@H](Cc1ccccc1)NC(=O)OCc1ccccc1 |  | Stable |  | 1 mL |  | Stable | 80 µmol/kg | 72% |  | 
20 | O=C(N[C@@H](Cc1ccccc1)C(=O)O)OCc1ccccc1 |  |  |  | 0.6 mL |  |  | 840 µmol/kg | 75% |  | Active

Row | Compound | Survival (W256 [1]) | Stability [2] | T/C (P388 [3]) | Activity (Ehrlich [4]) | T/C (W256 [5]) | Stability [6] | LD50 [7] | inhibition in vivo at 33 mg/kg/day (Ehrlich [8]) | Survival (P388 [9]) | Survival (Ehrlich [10])
21 | O=Cc1ccccc1 [BENZALDEHYDE] |  |  |  | 0.8 mL |  |  |  | 69% |  | Active
22 | Cc1ccc(S(=O)(=O)N[C@@H](Cc2ccccc2)C(=O)O)cc1 |  |  |  | 0.5 mL |  |  |  | 84% |  | Active
23 | C=COC(=O)[C@H](Cc1ccccc1)NC(=O)OCc1ccccc1 | 18.1 days | Stable | 100 | 0.1 mL | 226 | Stable | > 6150 µmol/kg | 99.9% | 8.1 days | Active
24 | O=C(N[C@@H](Cc1ccccc1)C(=O)O)c1ccccc1 |  |  |  | 1.3 mL |  |  |  | 73% |  | Active
25 | CCOC(=O)[C@H](Cc1ccccc1)NC(=O)/C=C/c1ccccc1 |  |  |  | 5 mL |  |  |  | 0% |  | Active
26 | C=COC(=O)[C@H](Cc1ccccc1)NC(=O)c1ccccc1 |  | Stable |  | 2.1 mL |  | Stable |  | 56.8% |  | Active
27 | O=C(NC(Cc1ccccc1)C(=O)O)OCc1ccccc1 (racemic) |  |  |  | 2.6 mL |  |  |  | 52% |  | 
28 | C#CCOC(=O)[C@H](Cc1ccccc1)NC(=O)OCc1ccccc1 |  |  |  | 3.3 mL |  |  |  | 54% |  | 
29 | C=COC(=O)[C@H](Cc1ccccc1)NS(=O)(=O)c1ccc(C)cc1 |  | Stable |  | 3.8 mL |  | Stable |  | 56.8% |  | 
30 | C#CCN[C@@H](Cc1ccccc1)C(=O)OCC |  |  |  | 3.7 mL |  |  |  | 16% |  | Active
31 | Sc1ncnc2nc[nH]c12 [MERCAPTOPURINE ANHYDROUS] |  |  | 148 | 0.7 mL |  |  |  | 99.6% | 12 days | Active
32 | Cc1ccc(S(=O)(=O)N[C@@H](Cc2ccccc2)C(=O)C(=O)CCl)cc1 |  |  |  | 0.01 mL |  |  | 210 µmol/kg | 100% |  | 
33 | N#CCOC(=O)[C@H](Cc1ccccc1)NC(=O)c1ccccc1 |  | Stable |  | 1.8 mL |  | Stable | 360 µmol/kg | 47% |  | 
34 | O=C(N[C@@H](Cc1ccccc1)C(=O)N[C@@H](Cc1ccccc1)C(=O)OC(Br)CBr)OCc1ccccc1 (stereo not given in full) |  |  |  | 0.2 mL |  |  | 780 µmol/kg | 92% |  | Active
35 | N#CCOC(=O)[C@H](Cc1ccccc1)NC(=O)OCc1ccccc1 | 8.5 days | Stable | 82 | 0.2 mL | 113 | Stable | 440 µmol/kg | 99.9% | 6.6 days | Active
36 | C=COC(=O)[C@@H](Cc1ccccc1)NC(=O)OCc1ccccc1 |  | Stable |  | 3.6 mL |  | Stable | 1540 µmol/kg | 36% |  | Active
37 | N#CCOC(=O)[C@H](Cc1ccccc1)NC(=O)/C=C/c1ccccc1 |  | Stable |  | 2.8 mL |  | Stable |  | 27% |  | Active
38 | O=C(N[C@H](CO)Cc1ccccc1)OCc1ccccc1 |  |  |  | 1.3 mL |  |  |  | 55% |  | Active
39 | O=C(N[C@H](Cc1ccccc1)C(=O)O)OCc1ccccc1 |  |  |  | 4.3 mL |  |  |  | 0% |  | Active
40 | O=C(O)CCCc1ccc(N(CCCl)CCCl)cc1 [CHLORAMBUCIL] |  |  |  |  |  |  | 61 µmol/kg |  |  | 
